Our source for the Activity, Km and Vmax values is ChEMBL document CHEMBL1143932, “Biochemical and biological properties of 5-bromotubercidin: differential effects on cellular DNA-directed and viral RNA-directed RNA synthesis” (Bioorg Med Chem, 2008).

Active and inactive are the calls of the source. The rule behind the calls is not given here.

Usually Km stands for the concentration of substrate that gives half-maximal velocity. For orientation: Vmax means the top rate of the reaction or transport when substrate is in excess.

For assay [1], the system named is L2. The assay can be described thus: Growth inhibition of mouse L2 cells at 15 uM.
Assay [2] is filed under the species Oryctolagus cuniculus. In words: Activity of rabbit liver adenosine kinase. Put shortly:
(§1)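 Adenosine kinase partially purified from rabbit liver. Assay in 20 mM KPO4 pH 5.8 with 0.7 mM ATP, 0.25 mM phosphoenol pyruvate, 0.5 mM MgCl2, 50 mM KCl, pyruvate kinase and 7–70 µM radioactive nucleoside substrate, at 25 °C. Reaction stopped with 0.25 M perchloric acid. Nucleotides separated by paper electrophoresis at pH 3.5 and counted by scintillation. Km, Ki and relative Vmax (adenosine = 100) derived.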

Assay [3] is filed under the species Oryctolagus cuniculus. The assay can be described thus: Activity of rabbit liver adenosine kinase relative to adenosine. Put shortly: as §1

`Nc1ncnc2c1ccn2[C@@H]1O[C@H](CO)[C@@H](O)[C@H]1O`: in assay [1], the result was Active. In addition, in assay [2], the Km is 9.5 µM and the Vmax worked out at 3.57 µM/min. The Activity in assay [3] came out at 114.

Regarding `Nc1ncnc2c1ncn2[C@@H]1O[C@H](CO)[C@@H](O)[C@H]1O`, in assay [2], the Km was 5.5 µM and the Vmax is 3.13 µM/min.
